Results gathered from unrelated publications.
Matrix: Caco-2

| SMILES | conditions | efflux ratio |
| --- | --- | --- |
| CC(C)(N)COCC(=O)N1CCC[C@H](C(=O)NCc2nc(-c3ccc(C(F)(F)F)cc3)cs2)C1 |  | 240 |
| CC(C)c1nc(N(C)S(C)(=O)=O)nc(-c2ccc(F)cc2)c1/C=C/[C@@H](O)C[C@@H](O)CC(=O)O | 5 µM, 2 h | 142 |
| O=C(NCc1nc(-c2ccc(C(F)(F)F)cc2)cs1)[C@H]1CCCN(C(=O)COCCN2CCCC2)C1 |  | 46 |
| N#Cc1ccc(C[C@H](Nc2nnc(-c3ccc(F)cc3)s2)C(=O)N2CCc3ccccc32)cc1 | 100 µM, 2 h | > 20 |
| C[C@H]1O[C@@H](O[C@H]2[C@@H](O)C[C@H](O[C@H]3[C@@H](O)C[C@H](O[C@H]4CC[C@@]5(C)[C@H](CC[C@@H]6[C@@H]5C[C@@H](O)[C@]5(C)[C@@H](C7=CC(=O)OC7)CC[C@]65O)C4)O[C@@H]3C)O[C@@H]2C)C[C@H](O)[C@@H]1O | 10 µM, 2 h | 28.3 |
| Cc1cc(C)c(CNC(=O)c2cc(Cl)c3c(c2C)O[C@@](C)([C@H]2CC[C@H](N(C)C)CC2)O3)c(=O)[nH]1 | 1 µM | 52.4 |
| CO/N=C(\C(=O)N[C@@H]1C(=O)N2C(C(=O)O)=C(CSC(=O)c3ccco3)CS[C@H]12)c1csc(N)n1 | 200 µg/mL, 2 h, pH 7.4 | 1.96 |
| O=c1cc(-c2ccc(O)cc2)oc2c([C@@H]3O[C@H](CO)[C@@H](O)[C@H](O)[C@H]3O)c(O)cc(O)c12 | 50 µg/mL | 1.11 |
| NCCOCC(=O)N1CCC[C@H](C(=O)NCc2nc(-c3ccc(C(F)(F)F)cc3)cs2)C1 |  | 120 |
| O=c1c(O[C@@H]2O[C@H](CO)[C@H](O)[C@H](O)[C@H]2O)c(-c2ccc(O)c(O)c2)oc2cc(O)cc(O)c12 | 50 µg/mL | 1.26 |
| N#Cc1ccc(C[C@H](Nc2c(Nc3ccc(Br)cc3)c(=O)c2=O)C(=O)N2CCc3ccccc32)cc1 | 100 µM, 2 h | > 20 |
| Cc1ncc(Cl)cc1NCc1ccc(C(=O)N[C@@H](CC2CCCC2)C(=O)NC2CC2)s1 | 5 µM, 2 h, pH 7.4 | 41 |
| CCOCC(=O)N1CCC[C@H](C(=O)NCc2nc(-c3ccc(C#N)nc3)cs2)C1 |  | 4.3 |
| CC[C@]1(O)C[C@@H]2CN(CCc3c([nH]c4ccccc34)[C@@](C(=O)OC)(c3cc4c(cc3OC)N(C)[C@H]3[C@@](O)(C(=O)OC)[C@H](OC(C)=O)[C@]5(CC)C=CCN6CC[C@]43[C@@H]65)C2)C1 | 10 µM, 2 h | 13.5 |
